# Assay results taken from ChEMBL document CHEMBL1146160, “Synthesis and evaluation of some lipidic aminoalcohols and diamines as immunomodulators” (Bioorg Med Chem Lett, 2006).
# Calls of active or inactive are those of the source. No cut-off for these calls is given here.
# Legend:
# [1] = Cytotoxicity against BALB/c mouse splenocytes at 10 ug/ml by MTT assay; type: cell-based; conditions: splenocyte
# Outline: (§1)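 Run in parallel with the proliferation assay on splenocyte cultures without Con-A, with MTT colourimetric read-out. Cytotoxicity % = [1 − OD(cells+compd)/OD(cells)] × 100.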
# [2] = Inhibition of concanavalin A-stimulated lymphoproliferation in BALB/c mouse splenocytes at 10 ug/ml by MTT assay; type: functional; conditions: Splenocyte
# [3] = Cytotoxicity against BALB/c mouse splenocytes at 1 ug/ml by MTT assay; type: cell-based; conditions: splenocyte; outline: as §1
# [4] = Inhibition of concanavalin A-stimulated lymphoproliferation in BALB/c mouse splenocytes at 1 ug/ml by MTT assay; type: functional; conditions: Splenocyte
# Lymphocyte = experiment: Reduction of rat lymphocyte stimulation by Graft-vs-Host assay relative to cyclophosphamide; type: functional; design: scale not given: the % may be the effect or the level left
# Outline: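 In a Graft-vs-Host assay measuring immunosuppressant ability, cyclophosphamide at 100 mg/kg/day served as the reference drug.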
# Macrophage [5] = experiment: Increase in nitric oxide production in normal rat alveolar macrophages; type: functional, cell-based
# Macrophage [6] = experiment: Increase in nitric oxide production in LPS-pre-stimulated rat alveolar macrophages at 100 ug/ml; type: functional
# Macrophage [7] = experiment: Increase in nitric oxide production in LPS-pre-stimulated rat alveolar macrophages; type: functional, cell-based
# Macrophage [8] = experiment: Increase in nitric oxide production in LPS-pre-stimulated rat alveolar macrophages at 10 ug/ml; type: functional
SMILES,Activity [1],inhibition at 10 µg/mL [2],Activity [3],inhibition at 1 µg/mL [4],Activity (Lymphocyte),Activity (Macrophage [5]),Activity (Macrophage [6]),Activity (Macrophage [7]),Activity (Macrophage [8])
CCCCCCCCCCCCCCC(NCCCC)C(=O)O (stereo not given),5.1%,32.9%,,,,,,,
CCCCCCCCCCCCCCC(CO)N(CC)CC (stereo not given),12.8%,79.5%,7.5%,74.8%,,,,,
CCCCCCCCCCCCCCC(CO)N(CCCC)CCCC (stereo not given),11.7%,50.3%,,,,,,,
CCCCCCCCCCCCCCC(CO)NCCCCCC (stereo not given),14.6%,78.4%,5%,74.1%,63%,inactive,25%,,
CCCCCCCCCCCCCCC(CO)NCCCCCCCCCC (stereo not given),12.6%,59.8%,6.6%,12%,,,,,
CCCCCCCCCCCCCCC(CO)NCC (stereo not given),17.1%,72.9%,10.5%,68.4%,,,,,
CCCCCCCCCCCCCCC(CN(CC)CC)NC(=O)OC(C)(C)C (stereo not given),7.8%,89.5%,6.5%,65.2%,,,,,
CCCCCCCCCCCCCCC(COCc1ccccc1)N(CC)CC (stereo not given),15.6%,72.6%,14.1%,71.6%,,,,,
CCCCCCCCCCCCCCC(N)CO (stereo not given),20.2%,72.4%,15.1%,68.7%,,,,,
CCCCCCCCCCCCCCC(CNC(=O)CCCC(=O)O)NC(=O)OC(C)(C)C (stereo not given),1.2%,80.8%,0%,19.3%,,,,inactive,
CCCCCCCCCCCCCCC(CN)NC(=O)OC(C)(C)C (stereo not given),4.3%,81.2%,4.2%,73.4%,32%,inactive,29%,,20%
CCCCCCCCCCCCCCC(N)CN(CC)CC (stereo not given),24.2%,84.5%,1.7%,74.2%,,inactive,,inactive,
CCCCCCCCCCCCCCC(COCc1ccccc1)NC(=O)CCCC(=O)OC (stereo not given),2.5%,3.4%,,,,inactive,,inactive,
CCCCCCCCCCCCCCC(NC(=O)OC(C)(C)C)C(=O)O (stereo not given),5.1%,32.9%,,,,,,,
CCCCCCCCCCCCCCC(N)CN (stereo not given),2.5%,50.1%,,,,,,,
CCCCCCCCCCCCCCC(CO)NC(=O)CCCC(=O)O (stereo not given),14.5%,49.1%,,,,,,,
CCCCCCCCCCCCCCC(CO)NC(=O)CCCC(=O)OC (stereo not given),18.9%,50.2%,,,,,,,
CCCCCCCCCCCCCCC(N)COCc1ccccc1 (stereo not given),12.2%,79.1%,0%,0%,,inactive,,inactive,
CCCCCCCCCCCCCCC(N)CNC(=O)CCCC(=O)O (stereo not given),12.8%,51%,,,,inactive,,inactive,
CCCCCCCCCCCCCCC(COCc1ccccc1)NCC (stereo not given),11.9%,49.8%,,,,,,,
CCCCCCCCCCCCCCC(C(=O)O)N(CCCC)CCCC (stereo not given),12.5%,47.8%,,,,,,,
CCCCCCCCCCCCCCC(C(=O)O)N(CC)CC (stereo not given),12.1%,43.1%,,,,,,,
CCCCCCCCCCCCCCC(COCc1ccccc1)NC(=O)CCCC(=O)O (stereo not given),6.4%,65.4%,0%,27.8%,,inactive,,inactive,
CCCCCCCCCCCCCCC(CO)NCCCC (stereo not given),16.4%,49.1%,,,,,,,
